Results pooled from the literature.
Each line is one published result; the experiments were not run side by side.
Target: Serine/threonine-protein kinase ULK2 (ULK2, Homo sapiens, UniProt Q8IYT8)
Residues used in one study (Q8IYT8 1-1036): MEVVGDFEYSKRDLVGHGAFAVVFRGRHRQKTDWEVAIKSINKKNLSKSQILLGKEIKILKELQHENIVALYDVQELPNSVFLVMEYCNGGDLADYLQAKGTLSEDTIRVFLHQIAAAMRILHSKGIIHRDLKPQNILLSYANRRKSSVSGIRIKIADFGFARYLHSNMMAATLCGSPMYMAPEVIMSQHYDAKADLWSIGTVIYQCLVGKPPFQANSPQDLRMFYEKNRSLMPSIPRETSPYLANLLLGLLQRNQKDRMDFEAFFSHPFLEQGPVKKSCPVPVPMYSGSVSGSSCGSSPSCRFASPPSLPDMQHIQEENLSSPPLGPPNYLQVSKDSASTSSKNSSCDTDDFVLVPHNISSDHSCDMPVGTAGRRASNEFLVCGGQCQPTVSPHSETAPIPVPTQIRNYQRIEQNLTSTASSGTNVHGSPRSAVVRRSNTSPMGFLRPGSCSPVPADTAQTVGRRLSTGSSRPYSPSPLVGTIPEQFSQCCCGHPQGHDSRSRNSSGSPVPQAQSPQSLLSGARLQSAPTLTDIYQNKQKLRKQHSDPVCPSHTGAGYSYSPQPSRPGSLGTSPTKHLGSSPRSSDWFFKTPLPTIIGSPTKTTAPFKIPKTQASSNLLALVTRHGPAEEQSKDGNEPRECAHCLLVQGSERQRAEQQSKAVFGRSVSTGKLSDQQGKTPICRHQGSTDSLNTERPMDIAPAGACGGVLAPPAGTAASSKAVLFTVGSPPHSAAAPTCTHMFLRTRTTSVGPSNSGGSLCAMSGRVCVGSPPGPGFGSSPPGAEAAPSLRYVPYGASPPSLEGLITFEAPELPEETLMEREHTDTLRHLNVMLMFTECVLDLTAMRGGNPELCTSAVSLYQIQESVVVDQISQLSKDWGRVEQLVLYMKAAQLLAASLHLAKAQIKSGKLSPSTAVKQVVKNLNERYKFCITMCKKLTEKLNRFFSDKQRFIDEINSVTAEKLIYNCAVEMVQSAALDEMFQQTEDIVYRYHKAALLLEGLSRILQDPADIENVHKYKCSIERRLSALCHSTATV

| SMILES | assay | conditions | remaining binding [%] |
| --- | --- | --- | --- |
| CCOC(=O)c1cc2cc(-c3cc(C(=O)NCc4ccc(C(=O)O)cc4)nn3C)ccc2[nH]1 | cell-free assay, competition with immobilised ligand | 0.1 µM | 78 |
| O=C(c1ccc(Nc2ncc(Cl)c(-c3cc4ccccc4s3)n2)cc1)N1CCC(N2CCCC2)CC1 | binding, competition with immobilised ligand | 1 µM | 35 |
| FC(F)(F)c1ccc2c(c1)nc(-c1cccnc1)n2C1CC1 | cell-free assay, competition with immobilised ligand | 1 µM | 100 |
| N#Cc1ccccc1CSc1nnc2c(n1)[nH]c1ccccc12 | binding, competition with immobilised ligand | 10 µM | 94 |
| CN(CCCC(F)(F)F)c1nccc(-c2cnn3ncccc23)n1 | binding | 1 µM | 96 |
| C[C@@H]1CN(c2ccc3ncc(-c4ccc5[nH]nc(C6CC6)c5c4)n3n2)C[C@H](C)O1 | binding, competition with immobilised ligand | 0.5 µM | 91 |
| FC(F)(F)Oc1cccc(-c2cnc3ccc(-c4ccncc4)nn23)c1 | binding, competition with immobilised ligand | 5 µM | 78 |
| c1cncc(-c2cccc(Nc3nccc(NC4CCCCC4)n3)c2)c1 | binding, competition with immobilised ligand | 10 µM | 80 |
| C[C@@H]1CCN(c2nccc(-c3cnn4ncccc34)n2)C1 | binding | 1 µM | 69 |
| O=C1CCc2cc(Nc3cc(OC4CCOCC4)c([N+](=O)[O-])cc3Cl)ccc2N1 | cell-free assay, competition with immobilised ligand | 1 µM | 99 |
| O=C(c1ccc(Nc2nccc(-c3cc4ccccc4s3)n2)cc1)N1CCC(N2CCCC2)CC1 | binding, competition with immobilised ligand | 1 µM | 87 |
| COc1cnc(Nc2cccc(S(N)(=O)=O)c2)nc1N1CCN(c2ccccc2)CC1 | binding, competition with immobilised ligand | 1 µM | 96 |
| CNCc1ccccc1-c1csc([C@H](C)Nc2nc(C)nc3cc(OC)c(OC)cc23)c1 | cell-free assay, competition with immobilised ligand | 1 µM | 100 |
| CNC(=O)[C@@H]1CC[C@@H](n2c(-c3ccc4cnccc4c3)nc3ccc(C(=O)NCc4cccc(C(N)=O)c4)cc32)C1 | binding, competition with immobilised ligand | 1 µM | 100 |
| CN(c1nccc(-c2cnn3ncccc23)n1)C1CC1 | binding | 1 µM | 100 |
| Nc1ncc2c(n1)-c1c([nH]c3ccc(C#CC4CC4)cc13)CCCC2 | binding, competition with immobilised ligand | 1 µM | 100 |
| CC(C)(C)c1ccc(-c2nc(CBr)nn2-c2cccc(O)c2)cc1 | cell-free assay, competition with immobilised ligand | 10 µM | 92 |
| O=C(NS(=O)(=O)c1ccc(NCC2CCOCC2)c([N+](=O)[O-])c1)c1ccc(N2CCN(Cc3ccc(C(F)(F)F)cc3-c3ccc(Cl)cc3)CC2)cc1Oc1cnc2[nH]ccc2c1 | cell-free assay, competition with immobilised ligand | 1 µM | 100 |
| Cc1cnn2ncc(-c3ccnc(N(C)C)n3)c2c1 | binding | 1 µM | 92 |
| CCCOc1ccc([C@H]2[C@H](C(=O)O)[C@@H](c3ccc4c(c3)OCO4)CN2CC(=O)Nc2c(CC)cccc2CC)cc1 | cell-free assay, competition with immobilised ligand | 1 µM | 55 |
| O=C(Nc1c[nH]nc1C(=O)NC1CCNCC1)c1cc(F)cc(F)c1 | binding, competition with immobilised ligand | 1 µM | 99 |
| COc1ccnn2ncc(-c3ccnc(N(C)C)n3)c12 | binding | 1 µM | 100 |
| O=C(O)[C@H]1[C@H](Cn2nnc3ccccc3c2=O)CC[C@@H]1C(=O)c1ccc(OCCC2CCOCC2)cc1 | cell-free assay, competition with immobilised ligand | 1 µM | 100 |
| O=C(NCCCN1CCOCC1)c1ccc(Nc2ncc(Cl)c(-c3ccc(Cl)s3)n2)cc1 | binding, competition with immobilised ligand | 1 µM | 24 |
| CN(C)c1nccc(-c2cnc3ncccn23)n1 | binding | 1 µM | 74 |
